{"source": "ChEMBL document CHEMBL2331195", "about": "“Lahorenoic acids A-C, ortho-dialkyl-substituted aromatic acids from the biocontrol strain Pseudomonas aurantiaca PB-St2” (J Nat Prod, 2013)", "key": {"[1]": {"assay": "Antifungal activity against Colletotrichum falcatum assessed as inhibition of mycelial growth at 100 ug/disc incubated for 10 to 15 days at 25 degC", "format": "functional", "method_in_brief": "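Four C. falcatum strains from local sugar cane varieties (BF166, C01148, CP77400, SPF234) on potato dextrose agar; mycelial plug at plate centre, compound-loaded air-dried filter discs (25–200 μg, in methanol, chloroform or DMSO) placed 2 cm away; 10–15 days at 25 °C; zone of mycelial inhibition around disc; solvent discs as negative controls; three repeats in duplicate.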"}, "HCT-116": {"system": "HCT-116", "assay": "Cytotoxicity against human HCT116 cells assessed as growth inhibition after 5 days by hemocytometry", "format": "cell-based", "method_in_brief": "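HCT-116 cells were seeded at 5 × 10^4 cells/T25 flask in serum medium with 1% penicillin–streptomycin and 1% glutamine, at 37 °C and 5% CO2. Compound at various concentrations was added on day 3, followed by 120 h incubation. Cells were trypsinized, washed and resuspended in HBSS, then hemocytometer-counted. Counts were normalized to untreated control, and IC50 was derived by nonlinear regression.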"}, "[2]": {"system": "Mycobacterium tuberculosis", "assay": "Antituberculosis activity against Mycobacterium tuberculosis H37Rv […] incubated for 7 days by Alamar blue assay", "format": "functional", "method_in_brief": "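Virulent H37Rv (ATCC 27294) in 96-well plate; compounds from 10 mg/mL DMSO stock, 2-fold dilutions from top 100 μg/mL (1% v/v DMSO final); 7 days at 37 °C; growth by Alamar Blue fluorescence; MIC = lowest concentration giving ≥90% fluorescence inhibition versus untreated bacteria; rifampicin and isoniazid positive controls, 1% DMSO negative control.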"}, "MCF7": {"system": "MCF7", "assay": "Solid tumor cytotoxicity against human MCF7 cells assessed as inhibition of cell colony formation by disc diffusion soft-agar colony formation assay", "format": "functional, cell-based", "method_in_brief": "(§1)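 Cells plated in soft agar; compound dissolved in 250 μL DMSO, 15 μL applied to a cellulose disc on the plate; after incubation, colony-inhibition zone measured from disc edge to colony growth in zone units (200 zu = 6 mm); solid-tumour selectivity judged as ≥250 zu difference versus leukemia or normal CFU-GM cells.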"}, "LNCaP": {"system": "LNCaP", "assay": "Solid tumor cytotoxicity against human LNCAP cells assessed as inhibition of cell colony formation by disc diffusion soft-agar colony formation assay", "format": "functional, cell-based", "method_in_brief": "as §1"}, "H125": {"system": "H125", "assay": "Solid tumor cytotoxicity against human H125 cells assessed as inhibition of cell colony formation by disc diffusion soft-agar colony formation assay", "format": "functional, cell-based", "method_in_brief": "as §1"}, "[3]": {"system": "Arthrobacter crystallopoietes", "assay": "Antibacterial activity against Arthrobacter crystallopoietes DSM 20117 assessed as inhibition of visible bacterial growth after 24 hrs", "format": "functional", "settings": "Crystallibacter crystallopoietes", "method_in_brief": "(§2)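 Broth microdilution MIC using 2-fold serial dilutions. A. crystallopoietes DSM 20117 was grown in tryptic soy broth, and B. cereus in half-concentrated Mueller–Hinton broth. Final inoculum was 10^5 CFU per well. After 24 h at 37 °C, the MIC was read as the lowest concentration with no visible growth. Values are means of three independent determinations.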"}, "Bacillus cereus": {"system": "Bacillus cereus", "assay": "Antibacterial activity against Bacillus cereus assessed as inhibition of visible bacterial growth after 24 hrs", "format": "functional", "method_in_brief": "as §2"}}, "note": "The source made the active and inactive calls. No cut-off for these calls is given here.", "data": [{"smiles": "O=C(O)c1cccc2nc3ccccc3nc12", "note": "[PHENAZINE-1-CARBOXYLIC ACID]", "values": [{"measurement": "inhibition zone (IZ)", "setting": "[1]", "result": 2, "unit": "mm"}, {"measurement": "IC50", "setting": "HCT-116; Homo sapiens, HCT-116, 120 h, read-out: IC50", "result": 15.6, "unit": "µM"}, {"measurement": "MIC90", "setting": "[2]; H37Rv ATCC 27292, 168 h", "result": 32.9, "unit": "µg/mL"}, {"measurement": "inhibition zone (IZ)", "setting": "MCF7", "result": "Active"}, {"measurement": "inhibition zone (IZ)", "setting": "LNCaP", "result": "Active"}, {"measurement": "inhibition zone (IZ)", "setting": "H125", "result": "Active"}]}, {"smiles": "Oc1ccc2nc3ccccc3nc2c1", "values": [{"measurement": "inhibition zone (IZ)", "setting": "[1]", "result": "inactive"}, {"measurement": "IC50", "setting": "HCT-116; hct-116", "result": "Non-toxic"}, {"measurement": "MIC90", "setting": "[2]", "result": "inactive"}, {"measurement": "MIC", "setting": "[3]", "result": "inactive"}, {"measurement": "MIC", "setting": "Bacillus cereus", "result": "inactive"}, {"measurement": "inhibition zone (IZ)", "setting": "MCF7", "result": "inactive"}, {"measurement": "inhibition zone (IZ)", "setting": "LNCaP", "result": "inactive"}, {"measurement": "inhibition zone (IZ)", "setting": "H125", "result": "inactive"}]}, {"smiles": "COC(=O)CCCCCc1ccccc1/C=C/C(C)=O", "note": "[LAHORENOIC ACID B]", "values": [{"measurement": "IC50", "setting": "HCT-116; hct-116", "result": "Non-toxic"}, {"measurement": "MIC90", "setting": "[2]; H37Rv ATCC 27292, 168 h", "result": 49.5, "unit": "µg/mL"}]}, {"smiles": "Oc1ccc2nc3ccc(O)cc3nc2c1", "values": [{"measurement": "inhibition zone (IZ)", "setting": "[1]", "result": "inactive"}, {"measurement": "IC50", "setting": "HCT-116; hct-116", "result": "Non-toxic"}, {"measurement": "MIC", "setting": "[3]; DSM 20117, 24 h", "result": 25, "unit": "µg/mL"}, {"measurement": "MIC", "setting": "Bacillus cereus", "result": 25, "unit": "µg/mL"}]}]}
